Activity calls are given as the source filed them. The rule behind the calls is not given here. Where a SMILES comes first, the peptide text is derived from it. [ ]: non-standard residue; d: D form. NMeNle = CCCC[C@H](NC)C(=O)O
What was measured:
[1] = biological target: Delta-type opioid receptor (Mus musculus, UniProt P32300); experiment: Agonist activity at delta opioid receptor assessed as inhibition of electrically stimulated ICR mouse vas deferens contraction; assay type: functional, tissue-based
Method in brief: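 Vas deferens from male ICR mice, in 20 mL baths at 0.5 g tension, Mg-free oxygenated Krebs, 37 °C; electrical stimulation 0.1 Hz, 2.0 ms pulses, supramaximal voltage. Cumulative addition to maximal inhibition; integrity checked with 10 nM DPDPE. IC50 by Hill-equation nonlinear least-squares fit, at least four tissues.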

Mu-type opioid receptor [2] = biological target: T1, Mu-type opioid receptor (Rattus norvegicus, UniProt P33535); experiment: Displacement of [3H]DAMGO from rat mu opioid receptor expressed in HN9.10 cells; assay type: cell-based
Method in brief: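 HN9.10 cell membranes (50 μg) expressing rMOR, 10 test concentrations with 1.0 nM [3H]DAMGO in 50 mM Tris pH 7.4 with peptidase inhibitors and BSA, 3 h at 25 °C, duplicates; filtration, scintillation counting. Nonspecific with 10 μM naloxone. Ki by Cheng–Prusoff.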

[3] = biological target: T2, Gastrin/cholecystokinin type B receptor (Homo sapiens, UniProt P32239); experiment: Displacement of [125I]CCK-8(SO3) from human CCK2 receptor expressed in HEK293 cells; assay type: cell-based
T2 sequence (P32239 whole entry): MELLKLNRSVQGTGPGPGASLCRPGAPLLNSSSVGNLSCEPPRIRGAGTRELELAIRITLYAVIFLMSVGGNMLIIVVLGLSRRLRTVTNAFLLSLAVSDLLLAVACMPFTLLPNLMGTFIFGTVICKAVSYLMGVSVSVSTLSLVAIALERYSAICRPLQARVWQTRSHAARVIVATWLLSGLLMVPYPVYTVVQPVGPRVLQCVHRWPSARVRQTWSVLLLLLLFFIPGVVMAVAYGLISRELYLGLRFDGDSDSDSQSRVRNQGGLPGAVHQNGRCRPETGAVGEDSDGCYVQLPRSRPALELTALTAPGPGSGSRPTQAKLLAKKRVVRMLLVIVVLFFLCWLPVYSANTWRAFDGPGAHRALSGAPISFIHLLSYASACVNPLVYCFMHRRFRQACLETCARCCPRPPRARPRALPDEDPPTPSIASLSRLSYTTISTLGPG

[4] = biological target: T3, Cholecystokinin receptor type A (Homo sapiens, UniProt P32238); experiment: Displacement of [125I]CCK-8(SO3) from human CCK1 receptor expressed in HEK293 cells; assay type: cell-based
T3 sequence (P32238 whole entry): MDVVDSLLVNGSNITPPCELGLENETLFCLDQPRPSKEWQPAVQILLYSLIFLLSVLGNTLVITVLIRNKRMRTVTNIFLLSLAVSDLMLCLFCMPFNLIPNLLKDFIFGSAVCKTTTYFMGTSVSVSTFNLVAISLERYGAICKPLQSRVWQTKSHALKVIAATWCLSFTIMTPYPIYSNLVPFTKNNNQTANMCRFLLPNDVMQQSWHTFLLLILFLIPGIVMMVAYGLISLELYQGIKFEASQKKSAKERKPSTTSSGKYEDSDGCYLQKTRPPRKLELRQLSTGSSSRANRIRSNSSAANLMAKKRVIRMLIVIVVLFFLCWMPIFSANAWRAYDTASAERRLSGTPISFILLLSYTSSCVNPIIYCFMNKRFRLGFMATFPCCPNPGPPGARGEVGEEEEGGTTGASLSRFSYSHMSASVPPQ

[5] = biological target: Mu-type opioid receptor (Rattus norvegicus) (UniProt P33535); experiment: (§1) Activity against [35S]GTP-gamma-S binding to rat mu opioid receptor expressed in HN9.10 cells; assay type: functional, cell-based
Method in brief: (§2)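 Membranes (10 μg) from HN9.10 cells stably expressing hDOR or rMOR; various drug concentrations in duplicate or triplicate, 90 min at 30 °C in HEPES pH 7.4 with GDP, MgCl2, NaCl, 0.1 nM [35S]GTPγS; filtration, scintillation counting.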

Mu-type opioid receptor [6] = biological target: T1, Mu-type opioid receptor; experiment: as §1; assay type: functional, cell-based; method in brief: as §2
Mu-type opioid receptor [7] = biological target: Mu-type opioid receptor (Cavia porcellus, UniProt P97266); experiment: Agonist activity at mu opioid receptor assessed as inhibition of electrically stimulated Hartley guinea pig ileum contraction; assay type: functional, tissue-based
Method in brief: (§3)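 Longitudinal muscle–myenteric plexus strips from male Hartley guinea pig ileum, 1 g tension, oxygenated Krebs at 37 °C; 0.1 Hz, 0.4 ms supramaximal stimulation. […] Integrity checked with 10 nM PL-017. Hill-equation fit, at least four tissues.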

[8] = biological target: T4, Delta-type opioid receptor (Homo sapiens, UniProt P41143); experiment: Displacement of [3H]DPDPE from human delta opioid receptor expressed in HN9.10 cells; assay type: cell-based
Method in brief: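 HN9.10 cell membranes (50 μg) expressing hDOR, 10 test concentrations with 1.0 nM [3H]DPDPE in 50 mM Tris pH 7.4 with peptidase inhibitors and BSA, 3 h at 25 °C, duplicates; filtration, scintillation counting. Nonspecific with 10 μM naloxone. Ki by Cheng–Prusoff.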

[9] = biological target: T4, Delta-type opioid receptor; experiment: Activity against [35S]GTP-gamma-S binding to human delta opioid receptor expressed in HN9.10 cells; assay type: functional, cell-based; method in brief: as §2
[10] = biological target: T2, Gastrin/cholecystokinin type B receptor; experiment: Antagonist activity at CCK2 receptor expressed in HEK293 cells assessed as accumulation of [3H]inositol phosphates by PI assay; assay type: functional, cell-based
[11] = biological target: T5, Cholecystokinin receptor type A (Homo sapiens) (UniProt P32238); conditions: HEK293
T5 sequence (whole entry): T3 sequence (P32238 whole entry)

[12] = biological target: Mu-type opioid receptor (Cavia porcellus) (UniProt P97266); experiment: Agonist activity at mu opioid receptor assessed as inhibition of electrically stimulated Hartley guinea pig ileum contraction at 1 uM; assay type: functional, tissue-based; method in brief: as §3
Sequence of Mu-type opioid receptor (Cavia porcellus) (P97266 whole entry): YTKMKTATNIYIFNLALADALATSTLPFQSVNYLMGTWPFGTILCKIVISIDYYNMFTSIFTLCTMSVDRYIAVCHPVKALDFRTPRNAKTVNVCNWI

T1 sequence (P33535 whole entry): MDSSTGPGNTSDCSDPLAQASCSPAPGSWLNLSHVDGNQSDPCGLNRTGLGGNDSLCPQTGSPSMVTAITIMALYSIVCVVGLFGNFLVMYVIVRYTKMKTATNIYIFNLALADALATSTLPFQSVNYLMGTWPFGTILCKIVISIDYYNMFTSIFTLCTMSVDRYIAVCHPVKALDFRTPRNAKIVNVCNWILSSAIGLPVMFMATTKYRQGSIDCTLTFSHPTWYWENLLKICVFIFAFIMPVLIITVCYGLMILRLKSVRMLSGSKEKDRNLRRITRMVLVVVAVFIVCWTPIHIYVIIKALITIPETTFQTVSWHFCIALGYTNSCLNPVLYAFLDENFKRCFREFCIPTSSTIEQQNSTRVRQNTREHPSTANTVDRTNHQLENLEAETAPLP
Sequence of Mu-type opioid receptor (Rattus norvegicus) (P33535 whole entry): as above
Sequence of Mu-type opioid receptor (Cavia porcellus, UniProt P97266) (P97266 whole entry): as the sequence (P97266 whole entry) above
Sequence of Delta-type opioid receptor (Mus musculus, UniProt P32300) (P32300 whole entry): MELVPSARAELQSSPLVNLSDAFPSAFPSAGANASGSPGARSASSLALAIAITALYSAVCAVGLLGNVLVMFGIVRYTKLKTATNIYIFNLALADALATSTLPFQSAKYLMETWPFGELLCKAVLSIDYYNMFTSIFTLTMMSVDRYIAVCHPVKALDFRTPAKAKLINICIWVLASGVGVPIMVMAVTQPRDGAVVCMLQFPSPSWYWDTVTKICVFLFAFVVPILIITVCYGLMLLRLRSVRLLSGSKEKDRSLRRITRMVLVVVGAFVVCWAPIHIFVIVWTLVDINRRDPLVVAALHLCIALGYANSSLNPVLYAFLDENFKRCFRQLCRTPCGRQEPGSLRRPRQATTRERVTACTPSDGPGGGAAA
T4 sequence (P41143 whole entry): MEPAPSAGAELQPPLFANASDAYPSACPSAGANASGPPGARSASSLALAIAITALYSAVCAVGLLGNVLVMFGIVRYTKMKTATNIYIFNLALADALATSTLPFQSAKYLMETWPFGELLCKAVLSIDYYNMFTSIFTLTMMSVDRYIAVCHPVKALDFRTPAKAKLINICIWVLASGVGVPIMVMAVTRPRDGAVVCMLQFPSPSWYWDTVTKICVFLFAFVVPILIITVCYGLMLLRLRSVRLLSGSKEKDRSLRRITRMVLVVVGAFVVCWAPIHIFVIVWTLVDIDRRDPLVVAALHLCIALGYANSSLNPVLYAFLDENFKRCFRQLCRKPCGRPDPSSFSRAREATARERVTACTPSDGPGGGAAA

Compound | IC50 [1] | IC50 (Mu-type opioid receptor [2]) | Ki (Mu-type opioid receptor [2]) | IC50 [3] | Ki [3] | IC50 [4] | Ki [4] | Emax [5] | EC50 (Mu-type opioid receptor [6]) | IC50 (Mu-type opioid receptor [7]) | IC50 [8] | Ki [8] | EC50 [9] | Emax [9] | EC50 [10] | Log EC50 [11] | inhibition [12]
CCCC[C@H](NC(=O)[C@@H](Cc1c[nH]c2ccccc12)NC(=O)CNC(=O)[C@@H](Cc1ccccc1)NC(=O)[C@@H](N)Cc1ccc(O)cc1)C(=O)N[C@@H](CC(=O)O)C(=O)N[C@@H](Cc1ccccc1)C(N)=O | 170 nM | 708 nM | 300 nM | 1740 nM | 1700 nM | 1950 nM | 2000 nM | 160% | 45 nM | 2700 nM | 398 nM | 170 nM | 130 nM | 170% |  |  | 
CCCC[C@@H](NC(=O)[C@@H](N)Cc1ccc(O)cc1)C(=O)NCC(=O)N[C@@H](Cc1c[nH]c2ccccc12)C(=O)N(C)[C@@H](CCCC)C(=O)N[C@@H](CC(=O)O)C(=O)N[C@@H](Cc1ccccc1)C(N)=O | 9 nM | 58.9 nM | 25 nM | 3.8 nM | 3.8 nM |  |  | 70% | 110 nM | 48 nM | 4.68 nM | 2 nM | 15 nM | 150% | 19 nM |  | 
CCCC[C@@H](C(=O)N[C@@H](CC(=O)O)C(=O)N[C@@H](Cc1ccccc1)C(N)=O)N(C)C(=O)[C@H](Cc1c[nH]c2ccccc12)NC(=O)CNC(=O)[C@@H](Cc1ccccc1)NC(=O)[C@H](Cc1ccc(O)cc1)NC(=O)[C@@H](N)CC(=O)O |  | 11500 nM | 5200 nM |  |  | 3160 nM | 3200 nM | 91% | 81 nM |  | 550 nM | 250 nM | 110 nM | 80% |  | inactive | 
CCCC[C@@H](C(=O)N[C@@H](CC(=O)O)C(=O)N[C@@H](Cc1ccccc1)C(N)=O)N(C)C(=O)[C@@H](Cc1c[nH]c2ccccc12)NC(=O)CNC(=O)[C@@H](C)NC(=O)[C@@H](N)Cc1ccc(O)cc1 | 63 nM | 50.1 nM | 22 nM | 1.55 nM | 1.5 nM | 316 nM | 320 nM | 44% | 38 nM | 150 nM | 3.47 nM | 1.5 nM | 23 nM | 56% | 6.6 nM |  | 
CCCC[C@@H](C(=O)N[C@@H](CC(=O)O)C(=O)N[C@@H](Cc1ccccc1)C(N)=O)N(C)C(=O)[C@H](Cc1c[nH]c2ccccc12)NC(=O)CNC(=O)CNC(=O)[C@@H](N)Cc1ccc(O)cc1 (H-YGGW[NMeNle]DF-NH2) | 220 nM | 550 nM | 240 nM | 4.79 nM | 4.8 nM |  |  | 100% | 2 nM | 4200 nM | 200 nM | 85 nM | 76 nM | 68% | 32 nM | inactive | 
CCCC[C@@H](C(=O)N[C@@H](CC(=O)O)C(=O)N[C@@H](Cc1ccccc1)C(N)=O)N(C)C(=O)[C@H](Cc1c[nH]c2ccccc12)NC(=O)CNC(=O)[C@H]1CCCN1C(=O)[C@@H](N)Cc1ccc(O)cc1 | 890 nM | 6030 nM | 2600 nM | 2.69 nM | 2.7 nM | 10500 nM | > 10000 nM | 210% | 900 nM |  | 200 nM | 85 nM | 890 nM | 110% | 36 nM |  | 13%
